Tests used:
Type in all cases: functional
[1] = tested on: K562; assay: Effect on HIST2H2AA gene expression in human K562 cells assessed as change in mRNA transcript expression at 10 nM after 48 hrs by DNA microarray analysis relative to control
How it was run: (§1)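 K562 CML cells (b3a2 Bcr-Abl) in standard ATCC-recommended culture, exposed once to 10 nM conjugate and harvested at 48 h. Untreated controls were also collected at 48 h. Transcripts were profiled on Human Gene 1.0 ST whole-genome oligonucleotide arrays, and each treated level was expressed relative to the untreated control, with a cutoff of at least twofold change.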

[2] = tested on: K562; assay: Effect on RHD/RHCE gene expression in human K562 cells assessed as change in mRNA transcript expression at 10 nM after 48 hrs by DNA microarray analysis relative to control; how it was run: as §1
[3] = tested on: K562; assay: Effect on HIST1H2AH gene expression in human K562 cells assessed as change in mRNA transcript expression at 10 nM after 48 hrs by DNA microarray analysis relative to control
How it was run: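 Transcripts were profiled on Affymetrix GeneChip Human Gene 1.0 ST arrays in K562 cells treated at 10 nM. Treated cells were collected at 6, 12, 24 and 48 h; untreated controls were collected at 48 h. Transcripts changed at least twofold versus control were scored.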

[4] = tested on: K562; assay: Effect on TXNIP gene expression in human K562 cells assessed as change in mRNA transcript expression at 10 nM after 48 hrs by DNA microarray analysis relative to control
How it was run: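 K562 CML cells (b3a2 Bcr-Abl) kept under standard culture conditions were exposed to 10 nM conjugate and harvested at 6, 12, 24 and 48 h. Untreated controls were harvested at 48 h. Whole-transcript oligonucleotide microarray profiling was done, and changes of at least twofold versus control were scored.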

[5] = tested on: K562; assay: Induction of apoptosis in human K562 cells assessed as viable cells at 250 nM after 48 hrs by annexin-V FITC and propidium iodide staining-based FACS analysis; conditions: K562, 48 h, read-out: Activity
How it was run: (§2)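 Treated K562 cells […] stained with Annexin V-FITC/propidium iodide. Apoptosis was scored by two-dimensional flow cytometry at a core FACS facility.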

[6] = tested on: K562; assay: Induction of apoptosis in human K562 cells assessed as non-viable necrotic cells at 250 nM after 48 hrs by annexin-V FITC and propidium iodide staining-based FACS analysis; how it was run: as §2

CC(=O)Nc1cn(C)c(C(=O)Nc2cn(C)c(C(=O)NCCC(=O)Nc3cn(C)c(C(=O)NCCCC(=O)Nc4cc(C(=O)Nc5cn(C)c(C(=O)Nc6ccc7[nH]c(C(=O)N8CC(CCl)c9c8cc(O)c8ccccc98)cc7c6)n5)n(C)c4)n3)n2)n1 (stereo unspecified)
fold change (FC) [1]: >=2 | fold change (FC) [2]: >=2 | fold change (FC) [3]: >=2 | fold change (FC) [4]: >=2 | viability at 0.25 µM [5]: 71.8% | Activity [6]: 2.58%

Source: ChEMBL document CHEMBL1157704, “Potent activity against K562 cells by polyamide-seco-CBI conjugates targeting histone H4 genes” (Bioorg Med Chem, 2010)
